# KCNQ1 block = inhibitors of human KCNQ1 channel, primary screen, cell-based, thallium flux, high-throughput; Potassium voltage-gated channel subfamily KQT member 1 (Homo sapiens), P51787; CHO-K1 KCNQ1, FluxOR thallium flux fluorescence; active compounds read high; B-score at 10 µM; actives 1.3% (n = 310,000);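 active means compounds whose thallium flux B-score, printed positive for inhibition, exceeds three library SD while starting fluorescence stays within three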;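 further: channel opened by potassium depolarization with thallium stimulus after 20 min compound exposure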
# KCNK9 block = KCNK9 potassium channel inhibitors, primary screen, HEK293 cells, thallium flux | FluxOR thallium flux fluorescence; active compounds read low | B-score at 10 µM | actives 1.2% (n = 310,000) | Potassium channel subfamily K member 9 (Homo sapiens), Q9NPC2;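 active means ratio B-score over 3 SD below the library mean, with starting fluorescence within 5 SD of its mean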;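 further: negative B-score means less thallium flux so channel inhibition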
# hERG rescue = hERG rescue from dofetilide block, primary screen, cell-based, CHO-hERG, FluxOR thallium flux, dofetilide IC70; actives 0.51% (n = 310,000); Voltage-gated inwardly rectifying potassium channel KCNH2 (Homo sapiens), Q12809; dofetilide IC70 present; activation (rescue from dofetilide block), less the hit threshold, % at 10 µM;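 active means activation above the mean of controls blocked by dofetilide plus 5 SD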;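 further: thallium influx through hERG after potassium depolarization seen as dye fluorescence rise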
# Target sequence (Q12809 whole entry, looked up): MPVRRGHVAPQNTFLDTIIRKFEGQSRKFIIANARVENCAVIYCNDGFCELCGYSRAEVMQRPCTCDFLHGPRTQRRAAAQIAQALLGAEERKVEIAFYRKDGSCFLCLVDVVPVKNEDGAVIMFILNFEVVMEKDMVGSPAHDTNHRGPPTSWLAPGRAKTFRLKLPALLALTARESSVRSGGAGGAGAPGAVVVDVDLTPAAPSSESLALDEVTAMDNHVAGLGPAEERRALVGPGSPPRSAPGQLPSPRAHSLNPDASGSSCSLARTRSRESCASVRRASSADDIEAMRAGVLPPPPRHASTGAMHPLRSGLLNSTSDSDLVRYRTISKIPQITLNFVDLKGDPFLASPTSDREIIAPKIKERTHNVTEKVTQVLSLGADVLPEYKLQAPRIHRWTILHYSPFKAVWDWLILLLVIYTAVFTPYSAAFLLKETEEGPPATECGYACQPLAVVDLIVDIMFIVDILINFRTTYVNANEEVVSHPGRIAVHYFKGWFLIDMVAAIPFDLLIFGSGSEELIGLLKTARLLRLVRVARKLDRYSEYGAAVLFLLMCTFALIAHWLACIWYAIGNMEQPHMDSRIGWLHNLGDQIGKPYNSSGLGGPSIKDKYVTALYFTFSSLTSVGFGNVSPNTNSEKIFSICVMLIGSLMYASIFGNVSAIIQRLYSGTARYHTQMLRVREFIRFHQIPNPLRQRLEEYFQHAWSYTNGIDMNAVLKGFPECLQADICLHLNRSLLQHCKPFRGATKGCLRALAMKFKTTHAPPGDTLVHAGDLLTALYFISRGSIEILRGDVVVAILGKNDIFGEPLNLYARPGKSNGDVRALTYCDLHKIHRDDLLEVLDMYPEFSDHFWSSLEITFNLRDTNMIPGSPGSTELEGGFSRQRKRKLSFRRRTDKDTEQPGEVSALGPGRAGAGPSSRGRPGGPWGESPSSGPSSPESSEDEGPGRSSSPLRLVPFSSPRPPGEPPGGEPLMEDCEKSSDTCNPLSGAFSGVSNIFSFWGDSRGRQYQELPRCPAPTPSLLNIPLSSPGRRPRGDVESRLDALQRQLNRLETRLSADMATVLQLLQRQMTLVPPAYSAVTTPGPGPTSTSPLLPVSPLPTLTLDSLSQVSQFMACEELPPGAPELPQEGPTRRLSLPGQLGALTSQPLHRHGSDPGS
# KCNK3 inh = human KCNK3 channel inhibitors, primary screen, CHO cells, FluxOR thallium flux, B-score | Potassium channel subfamily K member 3 (Homo sapiens), O14649 | AID 602410, 2012 | B-score at 10 µM | actives 0.84% (n = 340,000) | FluxOR fluorescence; active compounds read low;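 active means B-score under library mean minus 4 SD, starting fluorescence ratio at most library mean plus 5 SD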;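 further: more negative B-score means stronger inhibition of thallium flux through KCNK3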
# KCNQ1 pot = potentiators or activators of KCNQ1 channel, primary screen, cell-based, thallium flux, high-throughput. Potassium voltage-gated channel subfamily KQT member 1 (Homo sapiens), P51787. CHO-K1 KCNQ1, thallium flux FluxOR fluorescence; active compounds read high. B-score at 10 µM. actives 0.35% (n = 310,000). AID 2648, 2010;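 active means fluorescence ratio B-score, a plate-corrected score, at least three library SD, with initial intensity B-score within 5 SD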
#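 Schedule – 37 °C overnight plating, 90-min dark dye load, 20-min compound pretreatment · System – stable KCNQ1 CHO-K1 line · Probe or stimulus – thallium- and potassium-containing depolarizing buffer · Measured by – kinetic FluxOR fluorescence, 10 s baseline plus 110 s post-stimulus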
# Kir21 inh = inhibitors of mouse Kir2.1 inward-rectifier potassium channel | HEK293-Kir2.1, FluxOR thallium flux fluorescence; active compounds read low | B-score at 10 µM | actives 0.85% (n = 310,000) | AID 1672, 2009 | Inward rectifier potassium channel 2 (Mus musculus), P35561;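 active means fluorescence ratio B-score at or below minus 3 SD of library scores, with starting-brightness B-score within 2 SD, cut at about -4.2 in these data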;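 further: channel flux triggered by added potassium and thallium sulfate stimulus; B-score of peak minus minimum fluorescence over baseline after thallium stimulus; more negative B-score means stronger Kir2.1 block with less thallium influx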
# The depositor's hits bear a star; i = inactive; nt = not tested or not shown. Shown are actives, neighbours in structure and some others; about 3.7% of the full set was active somewhere.
SMILES,KCNQ1 block,KCNK9 block,hERG rescue,KCNK3 inh,KCNQ1 pot,Kir21 inh
Cc1ccc(C(=O)C2C(c3ccc(-c4ccccc4[N+](=O)[O-])o3)NC(=O)NC2(O)C(F)(F)F)cc1 (stereo unspecified),i,-10.5*,-9.7,i,i,0.01
NC(=O)c1ncn([C@@H]2O[C@H](CNCc3c(OCc4ccccc4F)ccc4ccccc34)[C@@H](O)[C@H]2O)n1,nt,nt,nt,i,nt,nt
O=C(CN1CCCCC1)Nc1ccc(S(=O)(=O)c2ccc(NC(=O)CN3CCCCC3)cc2)cc1,nt,nt,nt,i,nt,nt
CN(C)/C=C/C(=O)c1ccccc1OCc1cnc(Cl)s1,i,i,-2.4,i,i,-3.47
FC(F)(F)c1ccccc1-n1ccnc1,nt,nt,nt,i,nt,nt
C=C[C@@H]1c2cc(C)ccc2N(S(=O)(=O)c2ccc(C)cc2)[C@H](c2ccccc2)C1(C#N)S(=O)(=O)c1ccccc1 (stereo partly specified),nt,nt,nt,i,nt,nt
CCCNC(=O)c1csc(Nc2cccc3ccccc23)n1,i,-8.04*,-4.4,i,i,1.58
NC(=O)c1ccccc1NC(=O)C(c1ccccc1)c1ccccc1,i,i,-5.2,i,i,-0.04
CC[C@@H](NS(=O)(=O)c1ccc(C)cc1)C(=O)Oc1ccc2c3c(c(=O)oc2c1)CCC3,i,i,-8.4,i,i,0.01
Cc1cc(C)nc(/N=C(\N)Nc2ccc(OCCC(C)C)cc2)n1,i,i,-11.5,i,i,-3.23
O=C(CCC1CCCCC1)NCc1ccc(F)cc1,i,i,-5.0,i,i,-2.02
Fc1ccc(C2CCNCC2COc2ccc3c(c2)OCO3)cc1 (stereo unspecified),i,i,-7.7,i,i,-6.55*
Cc1ccc(C(C)C)c(OCc2n[nH]c(=S)o2)c1,i,i,-2.3,i,8*,0.24
CC1(C)CC(=O)C2=C(C1)Nc1ccccc1S2,i,i,-15.4,i,i,0.71
CCCCCCNC(=O)C(C#N)c1nc2ccccc2nc1N1CCOCC1 (stereo unspecified),7*,-6.77*,-2.3,i,i,-0.67
CCN(CC)CC(O)COc1ccccc1C(=O)CCc1ccccc1 (stereo unspecified),i,i,-11.1,i,i,0
Cn1c2ccc(F)cc2c2nnc(SCC(=O)Nc3cccc(O)c3)nc21,i,i,5.2*,i,i,1.23
CCN(CC)Cc1ccccc1CNC(=O)c1cccc(S(=O)(=O)Nc2ccc3c(c2)OCO3)c1,nt,nt,nt,-9.27*,nt,nt
CSCCC(NC(=O)c1ccccc1Br)C(=O)N1CCCC(C(F)(F)F)C1 (stereo unspecified),i,i,-16.3,i,i,-0.64
N/C(=N\OC(=O)c1ccc2ccccc2c1)c1ccccc1Cl,i,i,-11.5,i,i,-2.5
COc1ccccc1C(=O)Nc1ccccc1N1CCCCC1,i,i,-14.2,i,i,-1.27
COc1ccccc1C(CNC(=O)C(C)Oc1ccc(Br)cc1)N1CCCC1 (stereo unspecified),i,i,-7.6,i,i,-5.82*
COc1cc(/C=N/O)cc(Br)c1OCC(=O)NCc1ccccc1,i,i,-7.3,i,i,-5.97*
CCn1c(O)c(N=NC2=NC(=O)CS2)c2ccccc21,i,i,9.1*,i,i,0.04
Cc1ccc(S(=O)(=O)N2CCOCC2)cc1NC(=O)Cn1c(=O)ccn(Cc2ccccc2)c1=O,nt,nt,nt,i,nt,nt
SMILES,KCNQ1 block,KCNK9 block,hERG rescue,KCNK3 inh,KCNQ1 pot,Kir21 inh
Cc1ccc2nc3sc(C(=O)Nc4ccc(N5CCOCC5)cc4)c(N)c3cc2c1,i,i,-1.5,nt,i,0.17
CC(=O)OCCN(C)c1cc(SC(C)C)c2nonc2c1[N+](=O)[O-],i,i,7.4*,i,i,-0.2
Cc1ccc(-c2nnc(Sc3nc4ccccc4o3)c3ccccc23)cc1,i,i,-8.8,i,i,1.85
COc1ccccc1/C=C(/C(=O)OCC(=O)Nc1ccc(N(C)C)cc1)c1ccccc1,i,i,-10.5,i,i,0
C/C(=N\N)c1c(-c2ccccc2)c2cc(C)ccc2[nH]c1=O,i,i,-13.6,i,i,0.14
Cc1ccc(NC(=S)N/N=C/c2c(C)[nH]c3ccccc23)cc1,6*,i,-9.0,i,i,-0.22
Cc1ccc(C(C)C)c(OCCNCc2ccccc2)c1,i,i,-10.6,i,i,-8.84*
COC(=O)c1sc(NC(=S)NC(=O)c2ccccc2C)nc1C,i,i,24.7*,i,42*,0.41
CCCCn1c(N)c(C(=S)NC(=O)CC(C)(C)C)c(=O)n(C)c1=O,i,i,24.7*,i,18*,0
COc1cc(/C=C2\SC(c3ccccc3)=NC2=O)cc(Cl)c1O,i,i,-7.9,-10.4*,i,1.98
CCOC(=O)Cn1c(=S)[nH]c2c(oc3ccc(Cl)cc32)c1=O,i,i,-14.0,i,12*,-1.94
CC1CC=CCC1(CO)CO (stereo unspecified),nt,nt,nt,i,nt,nt
CCCCCNC(=O)C(C#N)c1nc2ccccc2nc1N1CCCC1 (stereo unspecified),7*,i,-13.4,i,i,-1.96
CC(=O)Nc1cc(C)ns1,nt,nt,nt,i,nt,nt
Cc1ccc(S(=O)(=O)NC(C(=O)Oc2ccc3c(C(F)(F)F)cc(=O)oc3c2)c2ccccc2)cc1 (stereo unspecified),6*,i,-11.8,i,i,-3.43
CCCS(=O)(=O)N1CCCC(C(=O)NCc2ccc(C)cc2)C1 (stereo unspecified),i,i,-1.4,i,i,1
O=C(NCc1cccc(Cl)c1)c1cccnc1,i,i,-9.8,i,i,1
O=C(NC(=S)Nc1cccc(Cl)c1N1CCOCC1)c1cccs1,i,i,17.5*,i,i,-0.05
COc1ccc2c(c1)sc(N)[n+]2Cc1cc(C)cc2cccnc12,i,i,-21.3,i,i,-4.53*
COc1ccc(S(=O)(=O)Nc2cc(C)ccc2OC)cc1C,i,i,-2.5,i,i,-6.96*

# Screens (PubChem BioAssay)
